pIC50, pKi: −log10 of the molar value. Converted amounts (≈) assume the structure as drawn. The source made the active and inactive calls. The calls are words filed in the database; no cut-off is given here.
Tests used:
[1] = Selectivity ratio of Ki for N-terminal GST-tagged human recombinant PDE5A1 (1 to 875 residues) expressed in baculovirus-infected Sf9 cells to Ki for human PDE10A2 transfected in human AD293 cells cytosolic fraction
[2] = Selectivity ratio of Ki for N-terminal GST-tagged full length human recombinant PDE8A1 expressed in baculovirus-infected Sf9 cells to Ki for human PDE10A2 transfected in human AD293 cells cytosolic fraction
[3] = Selectivity ratio of Ki for N-terminal GST-tagged full length human recombinant PDE9A2 expressed in baculovirus-infected Sf9 cells to Ki for human PDE10A2 transfected in human AD293 cells cytosolic fraction
[4] = Selectivity ratio of Ki for Rhesus monkey PDE2A3 transfected in AD293 cells cytosolic fraction to Ki for human PDE10A2 transfected in human AD293 cells cytosolic fraction; format: cell-based
[5] = Selectivity ratio of Ki for N-terminal His-GST-tagged human recombinant PDE3A(669 to 1141 residues) expressed in baculovirus-infected Sf9 cells to Ki for human PDE10A2 transfected in human AD293 cells cytosolic fraction
[6] = Selectivity ratio of Ki for N-terminal GST-tagged and C-terminal His-tagged human recombinant PDE7A (122 to 456 residues) expressed in baculovirus-infected Sf9 cells to Ki for human PDE10A2 transfected in human AD293 cells cytosolic fraction
[7] = Selectivity ratio of Ki for N-terminal GST-tagged human recombinant PDE4A1A (1 to 647 residues) expressed in baculovirus-infected Sf9 cells to Ki for human PDE10A2 transfected in human AD293 cells cytosolic fraction
[8] = Selectivity ratio of Ki for N-terminal GST-tagged human recombinant PDE1A expressed in baculovirus-infected Sf9 cells to Ki for human PDE10A2 transfected in human AD293 cells cytosolic fraction
[9] = Selectivity ratio of Ki for N-terminal GST-tagged human recombinant PDE11A4 (1 to 943 residues) expressed in baculovirus-infected Sf9 cells to Ki for human PDE10A2 transfected in human AD293 cells cytosolic fraction
[10] = biological target: cAMP and cAMP-inhibited cGMP 3',5'-cyclic phosphodiesterase 10A (Homo sapiens, UniProt Q9Y233); assay: Inhibition of human PDE10A2 transfected in human AD293 cells cytosolic fraction using cAMP as substrate by fluorescence polarization assay; format: subcellular, Cytosol
cAMP and cAMP-inhibited cGMP 3',5'-cyclic phosphodiesterase 10A, sequence (Q9Y233 whole entry): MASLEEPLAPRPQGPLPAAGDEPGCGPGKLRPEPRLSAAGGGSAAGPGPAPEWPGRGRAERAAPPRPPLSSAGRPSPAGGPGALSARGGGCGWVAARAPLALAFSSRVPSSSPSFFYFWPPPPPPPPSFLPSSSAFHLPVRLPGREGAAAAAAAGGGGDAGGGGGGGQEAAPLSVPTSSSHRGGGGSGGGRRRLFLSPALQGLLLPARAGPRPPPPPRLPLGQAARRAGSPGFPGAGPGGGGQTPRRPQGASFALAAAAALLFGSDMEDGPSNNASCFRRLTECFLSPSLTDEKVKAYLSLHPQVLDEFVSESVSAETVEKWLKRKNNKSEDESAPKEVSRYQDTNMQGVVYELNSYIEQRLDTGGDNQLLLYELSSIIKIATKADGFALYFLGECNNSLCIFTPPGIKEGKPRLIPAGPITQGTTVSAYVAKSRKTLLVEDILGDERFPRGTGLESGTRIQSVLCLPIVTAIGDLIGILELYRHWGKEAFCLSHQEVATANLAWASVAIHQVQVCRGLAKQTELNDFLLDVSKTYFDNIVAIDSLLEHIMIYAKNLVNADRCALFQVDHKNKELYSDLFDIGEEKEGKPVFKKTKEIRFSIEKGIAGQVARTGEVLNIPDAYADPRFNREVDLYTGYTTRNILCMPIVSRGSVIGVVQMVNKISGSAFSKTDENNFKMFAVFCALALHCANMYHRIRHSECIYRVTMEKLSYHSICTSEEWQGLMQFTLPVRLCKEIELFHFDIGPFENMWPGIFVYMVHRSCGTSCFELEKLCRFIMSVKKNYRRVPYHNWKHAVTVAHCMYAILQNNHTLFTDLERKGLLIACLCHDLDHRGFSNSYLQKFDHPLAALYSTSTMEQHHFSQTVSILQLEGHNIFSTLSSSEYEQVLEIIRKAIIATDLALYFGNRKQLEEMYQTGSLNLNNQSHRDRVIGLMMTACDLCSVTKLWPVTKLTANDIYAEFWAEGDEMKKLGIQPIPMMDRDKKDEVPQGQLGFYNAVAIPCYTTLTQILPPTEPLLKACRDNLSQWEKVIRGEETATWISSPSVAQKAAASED

[11] = Unbound plasma clearance in rat; format: ADME; conditions: in vivo
In short: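 Rat unbound clearance (CLu) was calculated by dividing the measured rat plasma clearance by the rat plasma free fraction.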

[12] = biological target: Voltage-gated inwardly rectifying potassium channel KCNH2 (Homo sapiens, UniProt Q12809); assay: Displacement of MK499 from hERG; format: toxicity
Voltage-gated inwardly rectifying potassium channel KCNH2, sequence (Q12809 whole entry): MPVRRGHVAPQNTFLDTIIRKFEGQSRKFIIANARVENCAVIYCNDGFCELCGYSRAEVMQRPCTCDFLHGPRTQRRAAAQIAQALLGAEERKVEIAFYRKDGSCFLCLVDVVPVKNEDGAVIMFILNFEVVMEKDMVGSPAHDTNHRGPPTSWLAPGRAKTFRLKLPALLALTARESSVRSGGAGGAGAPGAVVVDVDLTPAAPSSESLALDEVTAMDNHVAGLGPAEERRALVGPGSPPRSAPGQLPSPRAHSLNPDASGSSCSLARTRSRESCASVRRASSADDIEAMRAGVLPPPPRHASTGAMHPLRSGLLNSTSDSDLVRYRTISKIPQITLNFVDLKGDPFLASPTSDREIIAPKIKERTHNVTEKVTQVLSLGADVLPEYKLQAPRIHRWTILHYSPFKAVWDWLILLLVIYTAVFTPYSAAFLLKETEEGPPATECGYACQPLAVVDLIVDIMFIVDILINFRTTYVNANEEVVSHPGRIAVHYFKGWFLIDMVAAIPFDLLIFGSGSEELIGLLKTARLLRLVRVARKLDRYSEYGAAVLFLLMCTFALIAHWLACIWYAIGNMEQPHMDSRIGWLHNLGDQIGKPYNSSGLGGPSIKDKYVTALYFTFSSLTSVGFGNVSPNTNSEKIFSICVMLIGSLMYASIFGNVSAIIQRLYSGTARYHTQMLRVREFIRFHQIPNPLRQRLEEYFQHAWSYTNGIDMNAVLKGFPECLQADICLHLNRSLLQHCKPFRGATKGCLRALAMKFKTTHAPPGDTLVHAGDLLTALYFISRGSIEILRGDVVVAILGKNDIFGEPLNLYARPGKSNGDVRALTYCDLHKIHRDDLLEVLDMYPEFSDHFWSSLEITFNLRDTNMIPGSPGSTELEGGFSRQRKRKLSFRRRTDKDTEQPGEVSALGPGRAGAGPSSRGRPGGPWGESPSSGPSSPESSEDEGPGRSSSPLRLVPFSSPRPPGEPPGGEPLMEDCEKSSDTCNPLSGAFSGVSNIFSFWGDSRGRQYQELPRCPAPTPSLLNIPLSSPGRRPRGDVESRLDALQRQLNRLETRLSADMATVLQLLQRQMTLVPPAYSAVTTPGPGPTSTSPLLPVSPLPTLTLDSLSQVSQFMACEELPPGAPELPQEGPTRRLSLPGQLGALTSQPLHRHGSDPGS

P-gp (ABCB1) = P-gp (ABCB1) (Rattus norvegicus, UniProt P43245); assay: (§1) Substrate activity at rat P-gp assessed as efflux ratio; format: ADME
P-gp (ABCB1), sequence (P43245 whole entry): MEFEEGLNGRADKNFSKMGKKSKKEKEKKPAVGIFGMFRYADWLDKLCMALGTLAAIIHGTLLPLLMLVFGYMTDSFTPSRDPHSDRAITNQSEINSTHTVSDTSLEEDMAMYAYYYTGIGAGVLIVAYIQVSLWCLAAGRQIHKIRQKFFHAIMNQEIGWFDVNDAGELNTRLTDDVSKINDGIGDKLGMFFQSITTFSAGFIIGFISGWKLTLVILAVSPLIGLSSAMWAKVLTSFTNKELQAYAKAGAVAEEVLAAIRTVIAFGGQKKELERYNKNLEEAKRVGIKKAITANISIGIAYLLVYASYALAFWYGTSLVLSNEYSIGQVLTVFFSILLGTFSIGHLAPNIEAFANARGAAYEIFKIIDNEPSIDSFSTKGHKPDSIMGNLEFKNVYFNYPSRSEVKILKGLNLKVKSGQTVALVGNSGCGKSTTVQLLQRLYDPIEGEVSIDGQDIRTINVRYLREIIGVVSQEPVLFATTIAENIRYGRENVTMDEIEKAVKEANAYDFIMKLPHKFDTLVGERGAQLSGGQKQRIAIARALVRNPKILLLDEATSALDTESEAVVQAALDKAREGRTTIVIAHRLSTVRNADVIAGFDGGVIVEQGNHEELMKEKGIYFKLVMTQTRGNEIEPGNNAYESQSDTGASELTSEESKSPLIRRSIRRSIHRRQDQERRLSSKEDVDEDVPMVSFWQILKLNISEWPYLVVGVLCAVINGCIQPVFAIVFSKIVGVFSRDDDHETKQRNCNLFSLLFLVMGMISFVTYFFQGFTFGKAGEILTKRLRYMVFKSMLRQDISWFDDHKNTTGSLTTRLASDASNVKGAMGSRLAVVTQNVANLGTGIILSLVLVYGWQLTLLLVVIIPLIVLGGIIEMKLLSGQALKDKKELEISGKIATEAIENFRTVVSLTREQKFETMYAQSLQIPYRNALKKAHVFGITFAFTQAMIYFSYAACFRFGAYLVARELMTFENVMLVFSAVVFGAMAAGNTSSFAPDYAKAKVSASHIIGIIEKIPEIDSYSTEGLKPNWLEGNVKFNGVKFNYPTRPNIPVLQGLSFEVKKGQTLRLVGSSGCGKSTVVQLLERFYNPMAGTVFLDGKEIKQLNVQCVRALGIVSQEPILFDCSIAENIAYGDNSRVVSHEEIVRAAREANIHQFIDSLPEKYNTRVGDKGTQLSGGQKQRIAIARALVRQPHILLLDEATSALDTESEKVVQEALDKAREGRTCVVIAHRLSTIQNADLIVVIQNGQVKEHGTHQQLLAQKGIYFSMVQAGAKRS

[13] = biological target: ATP-dependent translocase ABCB1 (Rattus norvegicus, UniProt P43245); assay: as §1; format: ADME
ATP-dependent translocase ABCB1, sequence (P43245 whole entry): as above

[14] = Aqueous solubility of the compound at pH 7; format: physicochemical; conditions: buffer
Rattus norvegicus = assay: Cognitive-enhancing activity in rat assessed as improvement in novel object recognition at 0.56 mg/kg, po measured after 1 hr by novel object recognition test; format: functional, organism-based
In short: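 Novel object recognition in rats: oral dosing, then discrimination of a novel object from one seen 48 h earlier. Doses 0.08–0.25 mg/kg; donepezil 0.56 mg/kg as positive control. Groups compared with vehicle (p < 0.05). Plasma for exposure taken 1 h post dose, n = 4/group.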

| SMILES | pKi [10] | CL free [11] | efflux ratio (P-gp (ABCB1)) | Ratio [13] | solubility [14] | Ratio Ki [1] | Ratio Ki [2] | Ratio Ki [3] | Ratio Ki [4] | Ratio Ki [5] | Ratio Ki [6] | Ratio Ki [7] | Ratio Ki [8] | Ratio Ki [9] | pIC50 [12] | Activity (Rattus norvegicus) |
| --- | --- | --- | --- | --- | --- | --- | --- | --- | --- | --- | --- | --- | --- | --- | --- | --- |
| COc1ccc([C@H]2C[C@@H]2COc2cc(NCc3cnn(C)c3)nc(C)n2)nc1 | 10.27 | 424.8 L/h/kg | – | – | – | > 490000 | > 490000 | > 490000 | > 490000 | > 490000 | > 490000 | > 490000 | > 490000 | > 490000 | – | – |
| Cn1cc(CNc2cc(OC[C@H]3C[C@@H]3c3ccccn3)nc3ccncc23)cn1 | 9.92 | – | – | 24 | 22 µM (≈ 8.5 µg/mL) | > 20000 | > 20000 | > 20000 | > 20000 | > 20000 | > 20000 | > 20000 | > 20000 | > 20000 | – | – |
| Cc1nc(NCc2nnc(C)s2)cc(OC[C@H]2C[C@@H]2c2ccccn2)n1 | 9.48 | 11.1 L/h/kg | – | – | – | > 45000 | > 45000 | > 45000 | > 45000 | > 45000 | > 45000 | > 45000 | > 45000 | > 45000 | – | – |
| Cc1nc(NCc2cnn(C)c2)cc(OC[C@H]2C[C@@H]2c2ccccn2)n1 | 9.22 | – | – | – | – | > 67000 | > 67000 | > 67000 | > 67000 | > 67000 | > 67000 | > 67000 | > 67000 | > 67000 | – | – |
| COc1ccc([C@H]2C[C@@H]2COc2cc(NCc3nnc(C)s3)nc(C)n2)nc1 | 10.42 | 31.8 L/h/kg | – | – | – | > 225000 | > 225000 | > 225000 | > 225000 | > 225000 | > 225000 | > 225000 | > 225000 | > 225000 | – | – |
| COc1cc2c(cc1OC)C(=O)C(CC1CCN(Cc3ccccc3)CC1)C2 (centres undefined) | – | – | – | – | – | – | – | – | – | – | – | – | – | – | – | Active |
| Cn1cc(CNc2cc(OC[C@H]3C[C@@H]3c3ccccn3)nc3ccccc23)cn1 | 9.31 | – | 0.5 | – | 19 µM (≈ 7.32 µg/mL) | > 5000 | > 5000 | > 5000 | > 5000 | > 5000 | > 5000 | > 5000 | > 5000 | > 5000 | – | – |
| Cn1cc(CNc2cc(OC[C@H]3C[C@@H]3c3ccccn3)nc3ncccc23)cn1 | 8.07 | – | – | – | – | – | – | – | – | – | – | – | – | – | – | – |

Second part, led by results:

| pKi [10] | CL free [11] | efflux ratio (P-gp (ABCB1)) | Ratio [13] | solubility [14] | SMILES | Ratio Ki [1] | Ratio Ki [2] | Ratio Ki [3] | Ratio Ki [4] | Ratio Ki [5] | Ratio Ki [6] | Ratio Ki [7] | Ratio Ki [8] | Ratio Ki [9] | pIC50 [12] | Activity (Rattus norvegicus) |
| --- | --- | --- | --- | --- | --- | --- | --- | --- | --- | --- | --- | --- | --- | --- | --- | --- |
| 9.96 | – | – | – | – | Cc1nnc(CNc2cc(OC[C@H]3C[C@@H]3c3ccccn3)nc3cccnc23)s1 | > 3600 | > 3600 | > 3600 | > 3600 | > 3600 | > 3600 | > 3600 | > 3600 | > 3600 | 4.60 | – |
| 8.49 | – | – | – | – | Cc1c(Cl)cc(OC[C@H]2C[C@@H]2c2ccccn2)nc1NCc1cnn(C)c1 | – | – | – | – | – | – | – | – | – | – | – |
| – | 174 L/h/kg | 2 | – | – | Cc1c(Cl)nc(OC[C@H]2C[C@@H]2c2ccccn2)nc1NCc1cnn(C)c1 | > 2500 | > 2500 | > 2500 | > 2500 | > 2500 | > 2500 | > 2500 | > 2500 | > 2500 | – | – |
| 9.89 | – | – | 6.3 | 149 µM (≈ 57.6 µg/mL) | Cn1cc(CNc2cc(OC[C@H]3C[C@@H]3c3ccccn3)nc3cnccc23)cn1 | > 7000 | > 7000 | > 7000 | > 7000 | > 7000 | > 7000 | > 7000 | > 7000 | > 7000 | – | – |
| 10.21 | 284.4 L/h/kg | – | – | – | Cc1ccc([C@H]2C[C@@H]2COc2cc(NCc3cnn(C)c3)nc(C)n2)nc1 | > 425000 | > 425000 | > 425000 | > 425000 | > 425000 | > 425000 | > 425000 | > 425000 | > 425000 | – | – |
| – | 720 L/h/kg | – | – | – | Cc1nc(C)c(CNc2nc(OCCCc3ccc4ccccc4n3)nc(Cl)c2C)s1 | > 5000 | > 5000 | > 5000 | > 5000 | > 5000 | > 5000 | > 5000 | > 5000 | > 5000 | – | – |
| 10.33 | – | 0.6 | – | 86 µM (≈ 33 µg/mL) | Cc1c(NCc2cnn(C)c2)cc(OC[C@H]2C[C@@H]2c2ccccn2)nc1Cl | > 30000 | > 30000 | > 30000 | > 30000 | > 30000 | > 30000 | > 30000 | > 30000 | > 30000 | – | – |
| – | – | 0.7 | – | – | Cn1cc(CNc2cc(OC[C@H]3C[C@@H]3c3ccccn3)nc3ccnn23)cn1 | > 5800 | > 5800 | > 5800 | > 5800 | > 5800 | > 5800 | > 5800 | > 5800 | > 5800 | – | – |
| 9.06 | – | 0.7 | – | 81 µM (≈ 31.3 µg/mL) | Cn1cc(CNc2cc(OC[C@H]3C[C@@H]3c3ccccn3)nc3cccnc23)cn1 | > 2000 | > 2000 | > 2000 | > 2000 | > 2000 | > 2000 | > 2000 | > 2000 | > 2000 | – | – |
